Screens deposited in PubChem BioAssay by Johns Hopkins Ion Channel Center.
Rows were chosen to be rich in hits. Some 3.7% of all compounds tested hit in one or more screens of this group.
Kir21 inh: blocks the mouse Kir2.1 inward-rectifier potassium channel; B-score at 10 µM; P35561; HEK293-Kir2.1, FluxOR thallium flux fluorescence; stronger effect = lower value; hit rate 0.85% among 310,000; AID 1672;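 active means fluorescence ratio B-score at or below minus 3 SD of library scores, with starting-brightness B-score within 2 SD, cut at about -4.2 in these data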;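 further: channel flux triggered by added potassium and thallium sulfate stimulus; B-score of peak minus minimum fluorescence over baseline after thallium stimulus; more negative B-score means stronger Kir2.1 block with less thallium influx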
KCNK3 block: human KCNK3 channel inhibition, primary screen. O14649. B-score at 10 µM. CHO-KCNK3 thallium flux, FluxOR fluorescence; stronger effect = lower value. hit rate 0.84% among 340,000;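 active means B-score under library mean minus 4 SD, starting fluorescence ratio at most library mean plus 5 SD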;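 further: more negative B-score means stronger inhibition of thallium flux through KCNK3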
KCNQ1 pot: potentiates or activates the human KCNQ1 potassium channel; P51787; CHO-K1 KCNQ1, thallium flux FluxOR fluorescence; stronger effect = higher value; B-score at 10 µM; hit rate 0.35% among 310,000; AID 2648;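 active means fluorescence ratio B-score, a plate-corrected score, at least three library SD, with initial intensity B-score within 5 SD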
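Test system: CHO-K1 cells stably expressing KCNQ1 / Medium: assay buffer / Also added: depolarizing K+/Tl+ stimulus, K2SO4 and Tl2SO4 each 12.5 mM in 5x stock / Incubation: 90 min dye loading and 20 min compound exposure, both at room temperature / Signal: thallium influx via FluxOR fluorescence, kinetic imaging / Evaluation: B score of baseline-normalized fluorescence ratio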
KCNQ1 inh: inhibitors of human KCNQ1 potassium channel | P51787 | CHO-K1 KCNQ1, FluxOR thallium flux fluorescence; stronger effect = higher value | B-score at 10 µM | hit rate 1.3% among 310,000 | AID 2642;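 active means compounds whose thallium flux B-score, printed positive for inhibition, exceeds three library SD while starting fluorescence stays within three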;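 further: channel opened by potassium depolarization with thallium stimulus after 20 min compound exposure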
KCNK9 inh: inhibitors of human KCNK9 two-pore domain potassium channel | Q9NPC2 | HEK293 KCNK9, FluxOR thallium flux fluorescence; stronger effect = lower value | B-score at 10 µM | hit rate 1.2% among 310,000 | AID 488922;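 active means ratio B-score over 3 SD below the library mean, with starting fluorescence within 5 SD of its mean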;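 further: negative B-score means less thallium flux so channel inhibition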
Target sequence (Q9NPC2 whole entry, looked up, the tested form may be a part): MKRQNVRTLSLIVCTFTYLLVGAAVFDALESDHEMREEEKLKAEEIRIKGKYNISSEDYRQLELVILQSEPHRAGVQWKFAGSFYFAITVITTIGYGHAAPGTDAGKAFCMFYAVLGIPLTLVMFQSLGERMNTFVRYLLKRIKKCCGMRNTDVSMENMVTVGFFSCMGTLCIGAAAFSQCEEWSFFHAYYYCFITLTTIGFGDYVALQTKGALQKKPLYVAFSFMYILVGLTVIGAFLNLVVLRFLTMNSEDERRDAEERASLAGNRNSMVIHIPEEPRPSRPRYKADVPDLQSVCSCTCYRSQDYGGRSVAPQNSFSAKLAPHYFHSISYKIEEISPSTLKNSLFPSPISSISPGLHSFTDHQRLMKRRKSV
hERG rescue: compounds protecting human hERG from proarrhythmic drug block | Q12809 | CHO-hERG, FluxOR thallium flux, dofetilide IC70 present | activation (rescue from dofetilide block), less the hit threshold, % at 10 µM | hit rate 0.51% among 310,000 | AID 1511;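 active means activation above the mean of controls blocked by dofetilide plus 5 SD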;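 further: thallium influx through hERG after potassium depolarization seen as dye fluorescence rise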
KCNK9 block conf: confirmation of human KCNK9 potassium channel inhibitors; HEK293 KCNK9 cells, FluxOR thallium flux fluorescence; shares compounds with KCNK9 inh; inhibition, % at 10 µM; hit rate 43% among 4,900;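 active means thallium signal inhibited by more than 5 SD of the compound-free buffer control wells, on both duplicate plates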;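 further: 0% = assay buffer control wells without compound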
Kir21 sel: selectivity of KCNK9 modulators against mouse Kir2.1. shares compounds with KCNK9 inh. Kir2.1 cells, FluxOR thallium flux fluorescence. inhibition, % at 10 µM. hit rate 4% among 4,900;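 active means thallium signal drop more than 5 SD beyond the mean of the no-compound control wells, seen in both duplicate plates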;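 further: signal is fluorescence rise after thallium addition divided by baseline fluorescence; plate controls were assay buffer only for no effect and full block by chlorpromazine control for full effect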
HEK293 Tl ctr: non-induced cell nonspecific activity of KCNK9 modulators. inhibition, % at 10 µM. hit rate 40% among 4,900. shares compounds with KCNK9 inh. non-induced KCNK9-HEK293, FluxOR thallium flux;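 active means thallium signal drop beyond 5 SD of the untreated control mean, on both duplicate plates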;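 further: plate controls were buffer only IC0 wells for no effect and SID17386958 at its maximal inhibitory level for full effect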
KCNK3 confirm: confirmation of human KCNK3 two-pore domain potassium channel inhibitors. hit rate 99% among 2,400. AID 651638. ratio percent of control, % at 10 µM. CHO-KCNK3 thallium flux, FluxOR fluorescence; 0% buffer, 100% carvedilol maximal block. shares compounds with KCNK3 block;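 active means ratio percent of control, averaged over triplicates, above buffer control mean plus 5 SD, cut at about 64% in these data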;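 further: ratio is the fluorescence rise from min to max over baseline after thallium stimulus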
KCNK3 uninduced: counter-screen for KCNK3 inhibitors: effect in non-induced cells | shares compounds with KCNK3 block | non-induced KCNK3 parental cells, FluxOR thallium flux; stronger effect = lower value | thallium flux ratio (lower = more inhibition) at 10 µM | hit rate 40% among 2,400;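 active means thallium flux ratio, averaged over three wells, more than 5 SD below the buffer control mean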;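 further: host cells are CHO cells without KCNK3 induction; ratio is peak minus trough fluorescence over baseline then normalized to buffer controls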
Numbers without * were called inactive; i = inactive; . = no result given.

SMILES	Kir21 inh	KCNK3 block	KCNQ1 pot	KCNQ1 inh	KCNK9 inh	hERG rescue	KCNK9 block conf	Kir21 sel	HEK293 Tl ctr	KCNK3 confirm	KCNK3 uninduced
Brc1cc2c(cc1CN1CCN(c3ccccc3)CC1)OCCO2	-0.15	i	i	i	i	-4	i	i	i	.	.
CN1C(=O)C(=Cc2c(OCc3cnc(Cl)s3)ccc3ccccc23)C(=O)N(C)C1=O	-0.24	-9*	i	i	-15*	-25	70%*	i	27%*	101*	i
CC(C)CC1(CCc2ccccc2)C(=O)NC(=O)NC1=O	.	i	.	.	.	.	.	.	.	.	.
COc1ccc(CC2NCC(O)C2OC(C)=O)cc1 (stereo not drawn)	.	i	.	.	.	.	.	.	.	.	.
COc1ccc(/C=C/C(=O)c2c(O)n(CCC3=CCCCC3)c(=O)[nH]c2=O)cc1OC	-0.88	i	i	i	i	-8	.	.	.	.	.
Oc1ccccc1/C=N/NP(=S)(c1ccccc1)c1ccccc1	3	-15*	i	12*	-13*	-14	42%*	i	35%*	109*	0.15*
COc1ccc(CN2CCCC(C(=O)c3cccc(Cl)c3)C2)cc1 (stereo not drawn)	-8.8*	i	i	i	i	-9	i	32%*	i	.	.
COc1cccc(C(=O)C2CCCN(Cc3cccc4c3OCO4)C2)c1 (stereo not drawn)	-2.9	i	i	i	i	-7	i	i	i	.	.
NC(N)=N/N=C/c1cn(-c2ccccc2)nc1-c1cccs1	-9.3*	-12*	i	9*	-9.2*	-30	54%*	50%*	i	101*	i
CC(C)(C)NC(=O)NC(=O)CN1CC=C(c2ccccc2)CC1	0	i	i	i	i	-9	i	i	i	.	.
COc1ccccc1OCCCn1cc(C(=O)C2CC2)c2ccccc21	0.63	-8.8*	i	i	i	-14	.	.	.	111*	i
O=C(c1ccc(Cl)cc1)C1CCCN(Cc2cccc3ncccc23)C1 (stereo not drawn)	-1.8	i	i	i	i	-27	.	.	.	.	.
COC(=O)C1=C(c2ccc(S(C)(=O)=O)cc2)C[C@@H]2CC[C@H]1N2C(=O)NCc1cccc2ccccc12	0	i	i	i	i	-11	.	.	.	.	.
O=P(Nc1cccc(F)c1)(Oc1ccccc1F)Oc1ccccc1F	-0.01	-12*	i	i	-11*	-34	48%*	i	31%*	87*	0.13*
Oc1ccc(/C=N/NP(=S)(c2ccccc2)c2ccccc2)c(O)c1O	-1.1	i	i	i	i	-12	.	.	.	.	.
C=CC1CN2CCC1CC2c1[nH]c2ccccc2c1CCO (stereo not drawn)	0.06	i	i	i	i	1	.	.	.	.	.
c1ccc(CNCCc2c[nH]c3ccccc23)cc1	-0.43	i	i	i	i	-6	.	.	.	.	.
Cc1c(C(=O)c2cccc3ccccc23)c2cccc3c2n1[C@H](CN1CCOCC1)CO3	0.93	-11*	i	i	i	-3	.	.	.	80*	0.16*
COC1=CC2[C@@H]3Cc4ccc(OC)c(O)c4[C@]2(CCN3C)CC1=O (stereo partly drawn)	.	i	.	.	.	.	.	.	.	.	.
CC(=O)OC1C(=O)OCC23CCC4(C)OC4C2OC2CC(OC(=O)C=CC=CC(=O)OCCC1C)C3(C)C21CO1 (stereo not drawn)	.	i	.	.	.	.	.	.	.	.	.
COC(=O)C1C2c3ccccc3C(c3ccccc32)C1(C)C(=O)OC (stereo not drawn)	.	i	.	.	.	.	.	.	.	.	.
COc1cccc(C(=O)C2CCCN(Cc3cnn(C(C)C)c3)C2)c1 (stereo not drawn)	-0.15	i	i	i	i	-11	.	.	.	.	.
O=C(COc1ccccc1)c1cn(Cc2ccccc2)c2ccccc12	-3.3	i	i	i	-10*	-9	52%*	i	53%*	.	.
CCN(CC)c1ccc(/C=C/[N+](=O)[O-])cc1	-10	-14*	i	6*	i	-45	.	.	.	133*	0.09*
N=c1sccn1Cc1ccccc1F	0.03	i	i	i	i	-7	.	.	.	.	.
O=C(c1ccc2c(c1)N(Cc1ccc(F)cc1)CCS2)N1CCC2(CC1)OCCO2	-0.43	i	i	i	i	-10	i	i	i	.	.
